Test results from ChEMBL document CHEMBL1135596, “Synthesis and evaluation of indenopyrazoles as cyclin-dependent kinase inhibitors. 2. Probing the indeno ring substituent pattern” (J Med Chem, 2002).
pIC50: −log10 of the molar value.

What was measured:
[1] = target: T1, Cyclin-dependent kinase 2/cyclin E (Homo sapiens, UniProt P24941); test: Compound was evaluated for inhibition of Cyclin-dependent kinase 2-cyclin E; assay type: protein-complex assay
In short: (§1)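 CDK2/his-cyclin E in 50 mM Tris-HCl pH 7.6, 10 mM MgCl2, 10% DMSO, 1 mM DTT, 50 µM ATP, 0.05 µCi [γ-32P]ATP, 6 µM GST-Rb. Incubated at room temperature, stopped with cold PBS containing 100 mM EDTA, 10 mM ATP, BSA and NP40. 32P incorporation into Rb measured; IC50 by fit of v/vo to [I] with slope factor.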

[2] = target: T2, Cyclin-dependent kinase 4/cyclin D1 (Homo sapiens, UniProt P11802); test: Compound was evaluated for 50% inhibition of Cyclin-dependent kinase 4-cyclin D1; assay type: protein-complex assay
In short: (§2)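 CDK4/cyclin D1 from extracts of co-expressing cells; 50 mM Tris-HCl pH 7.6, 10 mM MgCl2, 10% DMSO, 1 mM DTT, 50 µM ATP with [γ-32P]ATP, 6 µg GST-Rb (Rb aa 378-928). Started with 4 units enzyme, 15 min at room temperature, stopped with EDTA/ATP buffer. Labeled GST-Rb captured on GSH-Sepharose and counted by scintillation. IC50 from fit of v/vo versus [I] with slope term.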

[3] = test system: AG1523; test: Toxicity tested against normal human fibroblast cell line (AG1523); assay type: functional, cell-based
In short: (§3)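 Sulforhodamine B growth assay. HCT116 colon carcinoma or AG1523 normal fibroblasts were seeded in McCoy's 5A with 5% FBS, at a density allowing 3-5 doublings. Incubation was 5 days (HCT116) or 6 days (AG1523) at 37 °C, 5% CO2. Cells were fixed with cold TCA, stained with 0.4% SRB, and dye was dissolved in 10 mM Tris base; OD read at 570 nm.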

[4] = test system: HCT-116; test: Toxicity tested against transformed human colon cancer cell line (HCT116); assay type: functional, cell-based; in short: as §3
[5] = test system: HCT-116; test: Effect of serum protein binding on inhibition of transformed cell line(PB HCT116) proliferation; assay type: functional, cell-based; conditions: Homo sapiens
In short: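 HCT116 cells were grown as in the SRB assay, with 45 mg/mL human serum albumin plus 1 mg/mL α1-acid glycoprotein added together with graded compound. Growth was read out by MTT: 1 mg/mL solution added, 4 h at 37 °C. Formazan was solubilized in 0.04 N HCl/isopropanol and absorbance read at 570 nm against a 630 nm reference.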

[6] = target: T1, Cyclin-dependent kinase 2/cyclin E; test: Inhibition of Cyclin-dependent kinase 2-cyclin E; assay type: protein-complex assay; in short: as §1
[7] = target: T2, Cyclin-dependent kinase 4/cyclin D1; test: Inhibition of Cyclin-dependent kinase 4-cyclin D1; assay type: protein-complex assay; in short: as §2

T2 sequence (P11802 whole entry, the tested form may be a part): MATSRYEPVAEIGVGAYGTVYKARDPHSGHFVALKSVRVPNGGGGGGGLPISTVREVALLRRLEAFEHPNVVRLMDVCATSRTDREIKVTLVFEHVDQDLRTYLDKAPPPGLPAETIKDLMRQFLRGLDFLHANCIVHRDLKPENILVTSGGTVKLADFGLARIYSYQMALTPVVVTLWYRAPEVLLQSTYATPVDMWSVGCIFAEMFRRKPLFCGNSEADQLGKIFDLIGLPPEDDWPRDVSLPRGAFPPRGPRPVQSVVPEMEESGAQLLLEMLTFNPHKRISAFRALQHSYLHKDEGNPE
T2 sequence (P24385 whole entry, further chain, the tested form may be a part): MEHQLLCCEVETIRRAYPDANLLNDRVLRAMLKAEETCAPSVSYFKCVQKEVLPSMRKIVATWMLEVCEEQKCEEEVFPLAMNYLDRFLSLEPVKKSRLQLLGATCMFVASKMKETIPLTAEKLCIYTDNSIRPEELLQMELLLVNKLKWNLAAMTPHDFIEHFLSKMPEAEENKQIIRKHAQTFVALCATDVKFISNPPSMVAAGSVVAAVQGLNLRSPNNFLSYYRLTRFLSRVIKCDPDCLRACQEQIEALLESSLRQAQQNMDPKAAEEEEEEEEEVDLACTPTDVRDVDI

| pIC50 [1] | pIC50 [2] | pIC50 [5] | pIC50 [6] | pIC50 [7] | SMILES | pIC50 [3] | pIC50 [4] |
| --- | --- | --- | --- | --- | --- | --- | --- |
| 7.82 | 7.92 |  |  |  | COc1ccc(-c2[nH]nc3c2C(=O)c2c(NC(=O)NN4CCCC4)cccc2-3)cc1 |  |  |
| 7.66 | 7.92 |  |  |  | COc1ccc(-c2[nH]nc3c2C(=O)c2c(NC(=O)NN4CCCCC4)cccc2-3)cc1 |  |  |
| 7.96 | 7.09 |  |  |  | COc1ccc(-c2[nH]nc3c2C(=O)c2c(NC(=O)CN4CCC(CO)CC4)cccc2-3)cc1 |  |  |
| 5.08 | 4.64 |  |  |  | COc1ccc(-c2[nH]nc3c2C(=O)c2c(N)cccc2-3)cc1 |  |  |
| 7.54 | 5.94 | < 4.24 |  |  | COc1ccc(-c2[nH]nc3c2C(=O)c2c(NC(=O)NCc4ccncc4)cccc2-3)cc1 | < 4.62 | 6.42 |
| 8.15 | 7.59 |  |  |  | COc1ccc(-c2[nH]nc3c2C(=O)c2c(NC(=O)CN4CCN(C(=N)N)CC4)cccc2-3)cc1 |  | < 6.05 |
| 8.10 | 7.19 | < 5.28 |  |  | COc1ccc(-c2[nH]nc3c2C(=O)c2c(NC(=O)CN4CCN(C(N)=O)CC4)cccc2-3)cc1 | < 6.40 | 7.33 |
| < 3.55 | < 3.70 |  |  |  | COc1ccc(-c2c3c(nn2-c2ccccc2)-c2ccccc2C3=O)cc1 |  |  |
| 7.08 | 6.11 |  |  |  | CCCCNC(=O)Nc1cccc2c1C(=O)c1c(-c3ccc(OC)cc3)n[nH]c1-2 |  |  |
| 7.92 | 7.70 |  |  |  | COc1ccc(-c2[nH]nc3c2C(=O)c2c(NC(=O)CN4CCC(CN)CC4)cccc2-3)cc1 | 6.22 | 7.15 |
| < 5.64 | < 5.64 |  |  |  | COc1ccc(-c2[nH]nc3c2C(=O)c2c(NC(=O)N(C)Cc4ccccc4)cccc2-3)cc1 |  |  |
| 6.73 | < 6.00 |  |  |  | COc1ccc(-c2[nH]nc3c2C(=O)c2c(NC(=O)CN4CCCCC4)cccc2-3)cc1 |  |  |
| < 5.89 | < 5.89 |  |  |  | CCN(CC)C(=O)Nc1cccc2c1C(=O)c1c(-c3ccc(OC)cc3)n[nH]c1-2 |  |  |
| 7.27 | < 6.30 |  |  |  | COc1ccc(-c2[nH]nc3c2C(=O)c2c(NC(=O)CN4CCSCC4)cccc2-3)cc1 |  |  |
|  | 4.67 |  |  |  | COc1ccc(-c2[nH]nc3c2C(=O)c2cc(O)ccc2-3)cc1 |  |  |
| 3.68 | 3.97 |  |  |  | COc1ccc(-c2[nH]nc3c2C(=O)c2cc(N)ccc2-3)cc1 |  |  |
| 7.36 | 6.05 |  |  |  | COc1ccc(-c2[nH]nc3c2C(=O)c2c(NC(=O)CN(C)C)cccc2-3)cc1 |  |  |
| 7.48 | 6.95 |  |  |  | COc1ccc(-c2[nH]nc3c2C(=O)c2c(NC(=O)CN4CCNCC4)cccc2-3)cc1 |  |  |

| pIC50 [1] | pIC50 [2] | pIC50 [5] | pIC50 [6] | pIC50 [7] | SMILES | pIC50 [3] | pIC50 [4] |
| --- | --- | --- | --- | --- | --- | --- | --- |
| 6.89 | 6.04 |  |  |  | CCNCC(=O)Nc1cccc2c1C(=O)c1c-2n[nH]c1-c1ccc(OC)cc1 |  |  |
| 7.92 | 8.05 |  |  |  | COc1ccc(-c2[nH]nc3c2C(=O)c2c(NC(=O)NN4CCN(C)CC4)cccc2-3)cc1 | 7.07 | 7.82 |
| 8.15 | 7.18 | 5.49 |  |  | COc1ccc(-c2[nH]nc3c2C(=O)c2c(NC(N)=O)cccc2-3)cc1 | 6.38 | 7.24 |
| 8.10 | 7.12 |  |  |  | COc1ccc(-c2[nH]nc3c2C(=O)c2c(NC(=O)CN4CCC(C(N)=O)CC4)cccc2-3)cc1 | 6.40 |  |
|  | 4.26 |  |  |  | COc1ccc(-c2[nH]nc3c2C(=O)c2cc(Cl)c(Cl)cc2-3)cc1 |  |  |
|  | < 3.44 |  |  |  | COc1ccc(-c2[nH]nc3c2C(=O)c2cccnc2-3)cc1 |  |  |
| < 3.47 | < 3.47 |  |  |  | COc1ccc(-c2c3c(nn2C)-c2ccccc2C3=O)cc1 |  |  |
| 5.28 | 4.70 |  |  |  | COc1ccc(-c2[nH]nc3c2C(=O)c2c(O)cccc2-3)cc1 |  |  |
| 7.92 | 6.90 |  |  |  | COc1ccc(-c2[nH]nc3c2C(=O)c2c(NC(=O)CN4CCN(C)CC4)cccc2-3)cc1 |  |  |
| 7.74 | 7.92 | 6.21 |  |  | COc1ccc(-c2[nH]nc3c2C(=O)c2c(NC(=O)NN4CCOCC4)cccc2-3)cc1 | 6.02 | 7.70 |
| 5.33 | 4.46 |  |  |  | COc1ccc(-c2[nH]nc3c2C(=O)c2ccncc2-3)cc1 |  |  |
|  |  | 5.91 | 8.30 | 7.68 | COc1ccc(-c2[nH]nc3c2C(=O)c2c(NC(=O)NN(C)C)cccc2-3)cc1 | 6.41 | 7.55 |
| 7.02 | 6.51 |  |  |  | COc1ccc(-c2[nH]nc3c2C(=O)c2c(NC(=O)NCc4ccccc4)cccc2-3)cc1 |  |  |
| 6.74 | < 5.96 |  |  |  | COc1ccc(CNC(=O)Nc2cccc3c2C(=O)c2c(-c4ccc(OC)cc4)n[nH]c2-3)cc1 |  |  |
| < 6.14 | < 5.85 |  |  |  | COc1ccc(-c2[nH]nc3c2C(=O)c2c(NC(=O)CN)cccc2-3)cc1 |  |  |
| 7.68 | 6.71 |  |  |  | COc1ccc(-c2[nH]nc3c2C(=O)c2c(NC(=O)CN4CCOCC4)cccc2-3)cc1 |  |  |
| 7.49 | 6.06 |  |  |  | COc1ccc(-c2[nH]nc3c2C(=O)c2c(NC(=O)Nc4ccccc4)cccc2-3)cc1 |  |  |
